From PMC2818804 (Journal of medicinal chemistry, 2010)
Converted amounts (≈) assume the structure as drawn.

Legend:
[1] = molecular target: PKM2 (Homo sapiens, UniProt P14618); assay: steady-state kinetics of PEP and ADP in the PK-LDH coupled assay; format: biochemical; conditions: in the presence of activator (10 μM); PEP varied
[2] = system: firefly luciferase; assay: firefly luciferase counter-assay; format: biochemical
[3] = kinetic solubility analysis; format: physicochemical; conditions: aqueous medium (not further specified)
Outline: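 Solubility determined by quantitative nitrogen detection. Three separate experiments; average intra-assay %CV 4.5%.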

[4] = molecular target: hPK, M2 (pyruvate kinase, human M2 isoform, PKM2) (Homo sapiens, UniProt P14618); assay: luminescent pyruvate kinase-luciferase coupled assay; format: biochemical; conditions: read-out: hPK, M2 AC50, three separate experiments
Sequence of hPK, M2 (pyruvate kinase, human M2 isoform, PKM2) (P14618 whole entry, canonical isoform): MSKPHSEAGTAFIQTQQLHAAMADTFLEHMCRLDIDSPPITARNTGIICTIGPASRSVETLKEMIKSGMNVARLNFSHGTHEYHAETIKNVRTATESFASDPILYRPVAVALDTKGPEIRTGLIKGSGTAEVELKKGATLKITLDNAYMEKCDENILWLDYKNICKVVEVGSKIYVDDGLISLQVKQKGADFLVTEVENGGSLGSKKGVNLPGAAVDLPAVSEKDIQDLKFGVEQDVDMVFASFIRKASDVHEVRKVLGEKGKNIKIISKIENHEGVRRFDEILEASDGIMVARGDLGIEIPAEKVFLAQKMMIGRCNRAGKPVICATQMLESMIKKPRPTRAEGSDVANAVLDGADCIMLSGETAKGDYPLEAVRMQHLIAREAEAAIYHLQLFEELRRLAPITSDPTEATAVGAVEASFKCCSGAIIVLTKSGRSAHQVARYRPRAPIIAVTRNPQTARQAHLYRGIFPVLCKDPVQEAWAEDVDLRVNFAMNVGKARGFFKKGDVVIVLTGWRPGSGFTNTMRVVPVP

Sequence of PKM2 (P14618 whole entry): as the sequence (P14618 whole entry, canonical isoform) above

Row | solubility [3] [µg/mL] | SMILES | also measured
1 |  | COc1ccc(S(=O)(=O)N2CCN(S(=O)(=O)c3ccc4c(c3)OCCO4)CC2)cc1 [compound 2] | Vmax [1]: 265 pmols/min; activation of firefly luciferase [2]: did not activate
2 | < 0.5 | O=S(=O)(c1ccc2c(c1)OCCO2)N1CCN(S(=O)(=O)c2c(F)cccc2F)CC1 [compound 10] | 
3 | 2.7 (≈ 5.69 µM) | O=S(=O)(c1ccc2c(c1)OCCO2)N1CCCN(S(=O)(=O)c2c(F)cccc2F)CC1 [compound 34] | 
4 |  | O=S(=O)(N[C@H]1CC[C@H](NS(=O)(=O)c2c(F)cccc2F)CC1)c1ccc2c(c1)OCCO2 [compound 40] | AC50 [4]: 2.11 µM
5 | 3 (≈ 7.19 µM) | Nc1cccc(S(=O)(=O)N2CCN(S(=O)(=O)c3c(F)cccc3F)CC2)c1 [compound 56] | 
6 | 15.1 (≈ 32.7 µM) | COc1cc(F)c(S(=O)(=O)N2CCCN(S(=O)(=O)c3cccc(N)c3)CC2)c(F)c1 [compound 57] | 
